Compound activity deposited in PubChem BioAssay by Johns Hopkins Ion Channel Center.
Compounds with a hit are over-represented: about 2.3% of the library has one in this group of screens.
TRPC4 potent – allosterically enhances the mouse TRPC4 cation channel | B-score at 10 µM | HEK293 TRPC4beta/mu-opioid, DAMGO EC20, Fluo-4 Ca2+ flux; stronger effect = higher value | AID 2227 | hit rate 0.42% among 310,000;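 active = B-score of calcium response area above 5 SD of library B-scores, with initial fluorescence ratio within 5 SD of library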
TRPC4 agonist – opens the mouse TRPC4 cation channel; Q9QUQ5; HEK293 TRPC4beta/mu-opioid, Fluo4 calcium fluorescence; stronger effect = higher value; B-score at 10 µM; hit rate 0.49% among 310,000; AID 2237;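 active = B-score above 5 SD of library B-scores, and initial fluorescence ratio not above library mean plus 5 SD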;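 note: positive B-score marks a calcium rise read as TRPC4 activation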
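Technique: kinetic Fluo4 calcium fluorescence; Test system: TRPC4beta and mu-opioid receptor HEK293 stable cells; Measure: B-scored integrated calcium fluorescence ratio; Benchmarks: low control buffer alone, high control maximal DAMGO; Schedule: 45 min room-temperature Fluo4 loading, 110 s read.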
TRPC6 activator – mouse TRPC6 channel activation; AID 2550; HEK293-TRPC6 membrane potential dye fluorescence; stronger effect = higher value; hit rate 0.13% among 310,000; B-score at 10 µM;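 active = B-score of the integrated fluorescence ratio above library mean plus 3 SD, and starting fluorescence ratio within library mean plus 5 SD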;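 note: higher score means more depolarization so channel activation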
Target sequence (Q61143 whole entry, looked up): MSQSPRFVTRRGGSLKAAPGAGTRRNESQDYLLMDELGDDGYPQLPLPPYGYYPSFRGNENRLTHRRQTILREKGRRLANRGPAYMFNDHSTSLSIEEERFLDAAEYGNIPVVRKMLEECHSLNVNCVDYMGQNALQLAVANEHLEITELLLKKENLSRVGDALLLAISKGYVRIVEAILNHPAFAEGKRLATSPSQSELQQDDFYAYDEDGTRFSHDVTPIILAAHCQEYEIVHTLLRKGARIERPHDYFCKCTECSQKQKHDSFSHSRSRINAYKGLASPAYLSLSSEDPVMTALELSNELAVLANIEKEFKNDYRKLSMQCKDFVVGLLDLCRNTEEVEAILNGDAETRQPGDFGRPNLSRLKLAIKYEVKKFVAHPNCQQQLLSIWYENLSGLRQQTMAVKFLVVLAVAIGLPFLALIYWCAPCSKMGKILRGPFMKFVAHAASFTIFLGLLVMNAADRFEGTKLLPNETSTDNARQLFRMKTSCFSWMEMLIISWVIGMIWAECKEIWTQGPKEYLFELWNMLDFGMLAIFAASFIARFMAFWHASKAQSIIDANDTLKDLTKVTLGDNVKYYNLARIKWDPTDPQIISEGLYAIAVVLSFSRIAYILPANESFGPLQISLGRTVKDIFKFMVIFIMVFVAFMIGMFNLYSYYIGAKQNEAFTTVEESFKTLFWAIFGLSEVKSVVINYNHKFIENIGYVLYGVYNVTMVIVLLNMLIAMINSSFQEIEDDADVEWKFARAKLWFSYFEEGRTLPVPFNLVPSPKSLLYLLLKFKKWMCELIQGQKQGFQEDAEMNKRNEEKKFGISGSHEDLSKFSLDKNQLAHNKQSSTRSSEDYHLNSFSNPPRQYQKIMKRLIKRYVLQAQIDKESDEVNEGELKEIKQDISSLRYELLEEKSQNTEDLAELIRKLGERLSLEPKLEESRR
TRPC6 inh – mouse TRPC6 channel inhibition; AID 2553; B-score at 10 µM; Q61143; HEK293-TRPC6, membrane potential dye, ACh-evoked depolarization; stronger effect = lower value; hit rate 1.1% among 310,000;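 active = B-score under library mean minus 3 SD, initial fluorescence not abnormally high, positive integrated signal ratio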;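 note: B-score derived from integrated fluorescence ratio over the kinetic read; more negative B-score means stronger inhibition of depolarization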
TRPC4 inh – blocks the mouse TRPC4 cation channel; Q9QUQ5; HEK293 TRPC4beta/mu-opioid, DAMGO-evoked Fluo4 calcium flux; stronger effect = lower value; B-score at 10 µM; hit rate 0.39% among 300,000; AID 2247;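 active = B-score over 3 SD under the library average, no early fluorescence shift, positive overall ratio signal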
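Signal: kinetic Fluo4 fluorescence imaging of calcium influx. Material: stable TRPC4beta/mu-opioid receptor HEK293 cells. Probe or stimulus: DAMGO in two steps, submaximal then maximal.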
Large screens that a line does not name were inactive.

O=C(O)c1ccc(N/N=C/c2ccc(C(F)(F)F)cc2)cc1	TRPC4 inh -5
Cc1nc(Cl)c(Cl)n1CCOc1ccccc1	TRPC4 inh -8
COc1ccc(CCNC2CCc3ccccc3C2)cc1 (configuration not stated)	none
CCOc1ccc(NC(=O)C2C(c3ccccc3)C2(Cl)Cl)cc1 (configuration not stated)	none
COc1cc(NC(=O)CCN2CCN(CCO)CC2)cc(OC)c1	TRPC4 agonist 45
O=C(COc1ccc(Br)cc1CO)Nc1ccc(F)cc1	none
CCCC[n+]1ccn(-c2nc3c([N+](=O)[O-])cccc3n2C)c1	none
Cc1oc(-c2ccoc2)nc1CN(Cc1ccccc1)CC1CC1	TRPC4 inh -9
CCC(=O)c1ccc(OCC(O)CNCc2ccc(F)cc2)cc1 (configuration not stated)	none
Cc1ccc(NS(=O)(=O)c2ccc(N3CCN(c4ccc(O)cc4)CC3)c([N+](=O)[O-])c2)c(C)c1	TRPC4 potent 26
Cc1ccccc1C(=O)c1cccn1CC(=O)N1CCCCC1	none
CCCSc1nc(N)nc(-c2cccs2)c1C#N	TRPC4 inh -6
COC(=O)c1cccc(NC(=S)Nc2cccc(Cl)c2Cl)c1	TRPC4 inh -6
COc1ccc(NC(C#N)c2ccccc2OCc2ccccc2)cc1 (configuration not stated)	TRPC4 potent 10
CCN1/C(=C\c2ccc3cc(C)ccc3[n+]2CC)Sc2cc(C)c(C)cc21	TRPC4 potent 29, TRPC4 agonist 131
Cc1ccc(C)c(N2CCN(C(=O)C3CCCN(c4ncnc5c4nc4n5CCCCC4)C3)CC2)c1 (configuration not stated)	TRPC4 potent 15
CN1CCN(Cc2c(C(=O)N/N=C/c3cccc(Br)c3)nnn2-c2nonc2N)CC1	TRPC4 agonist 43
CCOCCCNC(=O)/C(C#N)=C/c1ccc(Cl)c([N+](=O)[O-])c1	TRPC4 potent 18
OCCNCc1cc(Br)ccc1OCc1ccc(Cl)cc1Cl	TRPC4 inh -8
Nc1c2c(nc3ccc(Br)cc13)N(C1CCCCC1)CC2	TRPC6 activator 17.8, TRPC6 inh -7.38
NCCNc1ccc([N+](=O)[O-])c(NC2CC2)c1	TRPC4 potent 16
CN(CCc1ccccn1)c1ccc([N+](=O)[O-])cn1	TRPC4 agonist 189
O=C(CN1CCCCCC1)Nc1ccccc1Oc1ccccc1	TRPC4 inh -6
CCn1c2ccccc2c2cc(CNCc3ccc(OC)cc3OC)ccc21	TRPC4 agonist 66
Cc1cc(C)cc(C(=O)NC(CC(N)=O)c2ccc(N3CCN(C)CC3)c([N+](=O)[O-])c2)c1 (configuration not stated)	none
CCCN1C2=NCCN2c2cc(C)c(C)cc21	TRPC4 inh -7
Cc1ccc(NC(=O)CCS(=O)(=O)c2ccc3c(c2)NC(=O)C(C)S3)nc1 (configuration not stated)	none
c1ccc(-c2nc3ccccn3c2NCc2ccc3c(c2)OCO3)cc1	none
CN1CCCC(OC(=O)c2ccccc2F)C1 (configuration not stated)	none
CC(C)c1c(O)nc(SCC(=O)N2CCOCC2)[nH]c1=O	none
CCOc1ccc(NS(=O)(=O)c2ccc(C(=O)NCc3ccccn3)cc2)cc1	TRPC4 agonist 44
CCc1cc(C(c2cccc(OC)c2)N2CCOCC2)c(NC(=O)c2ccccc2)s1 (configuration not stated)	TRPC4 inh -6
CC(=O)Nc1ccccc1OCC(=O)c1cc(C)n(Cc2cccs2)c1C	TRPC4 agonist 72
COC(=O)CSc1nnc(CNS(=O)(=O)c2ccc(Br)cc2)n1C	TRPC4 inh -6
CCn1cnc2cc(NCc3ccncc3)ccc21	none
O=C(NCCS(=O)(=O)N1CCN(c2ccccc2)CC1)c1ccccc1F	none
COc1ccc(C2CC(=O)N3CN(c4ccc(C)c(Cl)c4)CSC3=C2C#N)cc1OC (configuration not stated)	TRPC4 inh -6
COc1ccc(CN=CC2=C(O)CNC2=O)cc1	none
CN1C(=O)CSC1=Nc1ccc(Br)cc1	none
CSCc1c(C(=O)Nc2ccc3c(c2)OCO3)oc2ccccc12	none
Cc1ccc(C)c(-n2cc(CNCCCn3cccn3)c(-c3ccccc3)n2)c1	TRPC4 agonist 205
CCOC(=O)c1c(C)n(-c2ccc(C)cc2)c2ccc(OCC(O)CNCC3CCCO3)cc12 (configuration not stated)	TRPC4 potent 33
CCOC(=O)C1(CCOc2ccccc2)CCN(Cc2ccc(NC(C)=O)cc2)CC1	TRPC4 agonist 83
O=C(C[n+]1ccccc1)N/N=C/c1cc(Br)ccc1O	none
CCc1cc2c(CN3CCN(C)CC3)cc(=O)oc2cc1O	TRPC4 agonist 51
CSc1nc(C(=O)N2CCc3c([nH]c4ccccc34)C2c2ccccn2)cs1 (configuration not stated)	none
CC1C(=O)C(C)C(c2ccccc2F)NC1c1ccccc1F (configuration not stated)	none
Cc1cc(N2CCCCCC2)nc2ccccc12	TRPC4 inh -6
CC1(C(=O)OCc2cc(=O)n3cc(Br)ccc3n2)CC1(Cl)Cl (configuration not stated)	TRPC4 potent 15
Cc1ccc(-c2cc(C(=O)NCCCN3CCOCC3)c3ccccc3n2)cc1C	none
COC(CNC(=O)CN1CCN(Cc2ccccc2F)C1=O)OC	none
O=C(c1ccco1)N1CCN(Cc2nnc(-c3cccc(Br)c3)o2)CC1	none
CC1=NN(C(=O)c2ccccc2F)C(O)(c2ccc(Cl)cc2)C1 (configuration not stated)	none
C=CCN(c1ccccc1)S(=O)(=O)c1cccc(C(=O)N2CCCC2)c1	none
CCOC(=O)C1(CCOc2ccccc2)CCN(Cc2cccc(OC)c2OC)CC1	TRPC4 agonist 74
N=c1ccn(Cc2ccc(Cl)c(Cl)c2)cc1	TRPC4 agonist 61
COC(=O)c1ccc(C(=O)OC)c(NC(=S)N2CCOCC2)c1	none
COc1ccc(CC(=O)NC(C)c2ccc(S(N)(=O)=O)cc2)cc1S(=O)(=O)N1CCOCC1 (configuration not stated)	none
OC1(c2ccc(F)cc2)CN(c2ccccc2)C2=[N+]1CCS2 (configuration not stated)	TRPC4 inh -6
CCOC(=O)c1c(C)[nH]c(C)c1S(=O)(=O)NC1CCN(C(=O)OCC)CC1	none
CC(C)(C)c1ccc(OCc2ccc(C(=O)N3CCOCC3)o2)cc1	none
CCOC(=O)c1cnc2c(C)c(Cl)ccc2c1NCCCN1CCOCC1	none
CCOC(=O)c1ccc(N=C2C(=S)N(c3ccc(C(=O)OCC)cc3)C(=N)N2/N=C/c2ccccc2)cc1	TRPC4 potent 17
O=C1CCCc2nc(N3CCN(C(c4ccccc4)c4ccccc4)CC3)ncc21	TRPC4 agonist 43
CCOC(=O)C1(CCc2ccccc2)CCN(Cc2ccccn2)CC1	TRPC4 inh -8
